This is an account of results in ChEMBL document CHEMBL1151319, “Antiplatelet aggregation constituents from Annona purpurea” (1998).

The first test concerns Platelet. As to the kind of experiment: Inhibition of platelet activating factor-induced platelet aggregation in rabbit platelets at 50 ug/mL treated […] before […] challenge relative to control. It counts as functional, Oryctolagus cuniculus. The arrangement: scale not given: the % may be the effect or the level left. In a few lines:
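PAF-induced aggregation of rabbit platelets was run after 3 min preincubation at 37 °C with compound at graded levels or 0.5% DMSO control. PAF is given as 2 ng/mL in the footnote and 2 nM in the column header. Output is % aggregation with n per point.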
As for `CNCCc1c(OC)c(OC)c(OC)c2c1ccc1cc(OC)c(OC)cc12` [THALICPUREINE], the Activity is recorded as 3.9%.
The same measure, in the same setting: then `COc1cc2c(cc1OC)-c1c(OC)c(OC)cc3ccnc(c13)C2=O` [OXOGLAUCINE], with 84.4%; and `COc1cc2ccnc3c2c(c1OC)-c1ccccc1C3=O` [LYSICAMINE], with 83.7%.
Turning to `COc1cc2c(O)c3c4c(cc(OC)c(OC)c4c2cc1OC)CCN3C`, the Activity is reported as 0%.

In another test the test system is Platelet. Description: Inhibition of platelet activating factor-induced platelet aggregation in rabbit platelets at 10 ug/mL treated 3 mins before platelet activating factor challenge relative to control. Set-up: scale not given: the % may be the effect or the level left.
On to `CNCCc1c(OC)c(OC)c(OC)c2c1ccc1cc(OC)c(OC)cc12` [THALICPUREINE], for which the Activity came out at 78.8%.
The same measure, in the same setting: under `COc1cc2c(O)c3c4c(cc(OC)c(OC)c4c2cc1OC)CCN3C` stands 64.9%.

The subject of a further test is Platelet. As to the kind of experiment: Inhibition of collagen-induced platelet aggregation in rabbit platelets at 50 ug/mL treated 30 mins before […] challenge relative to control. Set-up: scale not given: the % may be the effect or the level left. The test is classed as functional, Oryctolagus cuniculus.
Consider `COc1cc2c(cc1OC)-c1c(OC)c(OC)cc3ccnc(c13)C2=O` [OXOGLAUCINE], for which the Activity was 74.4%.
With `COc1cc2ccnc3c2c(c1OC)-c1ccccc1C3=O` [LYSICAMINE], the Activity is listed as 55.2%.

Another test deals with Platelet. As to the kind of experiment: Inhibition of platelet activating factor-induced platelet aggregation in rabbit platelets at 5 ug/mL treated 3 mins before platelet activating factor challenge relative to control. Set-up: scale not given: the % may be the effect or the level left.
`CNCCc1c(OC)c(OC)c(OC)c2c1ccc1cc(OC)c(OC)cc12` [THALICPUREINE]: the Activity is recorded as 82.4%.
Still for that read-out and setting: under `COc1cc2c(O)c3c4c(cc(OC)c(OC)c4c2cc1OC)CCN3C` stands 77.9%.

A further test concerns Platelet. Description: Inhibition of arachidonic acid-induced platelet aggregation in rabbit platelets at 20 ug/mL treated 30 mins before […] challenge relative to control. The arrangement: scale not given: the % may be the effect or the level left. It counts as functional, Oryctolagus cuniculus.
Turning to `COc1cc2c(cc1OC)-c1c(OC)c(OC)c(O)c3c1[C@@H](C2)N(C)CC3` [THALBAICALIDINE], the Activity was 82.2%.
The compound `COc1cc2c3c(cc4ccccc4c3c1O)N(C)CC2` [DEHYDROLIRINIDINE] gave an Activity of 77.6%.
In turn, `COc1cc2c(cc1OC)-c1c(OC)c(O)cc3c1[C@H](C2)N(C)CC3` [PREDICENTRINE] yielded an Activity of 83.2%.
Still for that read-out and setting: under `CNCCc1c(OC)c(OC)c(OC)c2c1ccc1cc(OC)c(OC)cc12` [THALICPUREINE] stands 41.9%.

The next test has as its system Platelet. Description: Inhibition of arachidonic acid-induced platelet aggregation in rabbit platelets at 50 ug/mL treated 30 mins before […] challenge relative to control. It counts as functional, Oryctolagus cuniculus. Set-up: scale not given: the % may be the effect or the level left.
As for `COc1cc2c(cc1OC)-c1c(OC)c(OC)c(O)c3c1[C@@H](C2)N(C)CC3` [THALBAICALIDINE], the Activity turned out to be 72.2%.
With `COc1cc2c3c(cc4ccccc4c3c1O)N(C)CC2` [DEHYDROLIRINIDINE], the Activity worked out at 23.8%.
The same measure, in the same setting: under `COc1cc2c(cc1OC)-c1c(OC)c(O)cc3c1[C@H](C2)N(C)CC3` [PREDICENTRINE] stands 62%; under `CNCCc1c(OC)c(OC)c(OC)c2c1ccc1cc(OC)c(OC)cc12` [THALICPUREINE], 0%.
For the compound `COc1cc2ccnc3c2c(c1OC)-c1ccccc1C3=O` [LYSICAMINE], the Activity is reported as 16.3%.

A further test relates to Platelet. Description: Inhibition of arachidonic acid-induced platelet aggregation in rabbit platelets at 50 ug/mL treated 3 min before arachidonic acid challenge relative to control. The arrangement: scale not given: the % may be the effect or the level left.
As to `COc1cc2c(cc1OC)-c1c(OC)c(OC)cc3ccnc(c13)C2=O` [OXOGLAUCINE], the Activity is on record as 55.8%.

The next test concerns Platelet. Description: Inhibition of thrombin-induced platelet aggregation in rabbit platelets at 100 ug/mL treated […] before thrombin challenge relative to control. The test is classed as functional, Oryctolagus cuniculus. Set-up: scale not given: the % may be the effect or the level left. The method in brief: (§1)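 Rabbit platelets were preincubated at 37 °C for 3 min with compound at 100 μg/mL, or with 0.5% DMSO as the control, before the inducer was added. Inducers were thrombin 0.1 U/mL, arachidonic acid 100 μM, collagen 10 μg/mL, or PAF. The read-out was % aggregation, with 3–6 replicates.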
Take `COc1cc2c(cc1OC)-c1c(OC)c(OC)c(O)c3c1[C@@H](C2)N(C)CC3` [THALBAICALIDINE]: the Activity came out at 86.3%.
In turn, `COc1cc2c3c(cc4ccccc4c3c1O)N(C)CC2` [DEHYDROLIRINIDINE] returned an Activity of 86.3%.
For the compound `COc1cc2c(cc1OC)-c1c(OC)c(O)cc3c1[C@H](C2)N(C)CC3` [PREDICENTRINE], the Activity is given as 88.9%.
`CNCCc1c(OC)c(OC)c(OC)c2c1ccc1cc(OC)c(OC)cc12` [THALICPUREINE]: the Activity was 33.6%.
Still for that read-out and setting: then `COc1cc2c(O)c3c4c(cc(OC)c(OC)c4c2cc1OC)CCN3C`, with 78.8%.

Another test relates to Platelet. As to the kind of experiment: Inhibition of arachidonic acid-induced platelet aggregation in rabbit platelets at 10 ug/mL treated 3 mins before arachidonic acid challenge relative to control. Set-up: scale not given: the % may be the effect or the level left.
Compound `COc1cc2c3c(cc4ccccc4c3c1O)N(C)CC2` [DEHYDROLIRINIDINE] had an Activity of 82.8%.
Regarding `CNCCc1c(OC)c(OC)c(OC)c2c1ccc1cc(OC)c(OC)cc12` [THALICPUREINE], the Activity is given as 74.2%.

Another test concerns Platelet. As to the kind of experiment: Inhibition of platelet activating factor-induced platelet aggregation in rabbit platelets at 20 ug/mL treated 3 mins before platelet activating factor challenge relative to control. The arrangement: scale not given: the % may be the effect or the level left.
For the compound `CNCCc1c(OC)c(OC)c(OC)c2c1ccc1cc(OC)c(OC)cc12` [THALICPUREINE], the Activity is listed as 55.5%.
Still for that read-out and setting: under `COc1cc2c(O)c3c4c(cc(OC)c(OC)c4c2cc1OC)CCN3C` stands 25.2%.

The next test concerns Platelet. As to the kind of experiment: Inhibition of arachidonic acid-induced platelet aggregation in rabbit platelets at 5 ug/mL treated 3 mins before arachidonic acid challenge relative to control. Set-up: scale not given: the % may be the effect or the level left.
`CNCCc1c(OC)c(OC)c(OC)c2c1ccc1cc(OC)c(OC)cc12` [THALICPUREINE] yielded an Activity of 83.7%.

For a further test, the system named is Platelet. Description: Inhibition of thrombin-induced platelet aggregation in rabbit platelets at 50 ug/mL treated 30 mins before thrombin challenge relative to control. It counts as functional, Oryctolagus cuniculus. The arrangement: scale not given: the % may be the effect or the level left.
Take `COc1cc2c(cc1OC)-c1c(OC)c(OC)cc3ccnc(c13)C2=O` [OXOGLAUCINE]: the Activity was 87%.
The same measure, in the same setting: then `COc1cc2ccnc3c2c(c1OC)-c1ccccc1C3=O` [LYSICAMINE], with 88.9%.

The next test has as its system Platelet. Description: Inhibition of collagen-induced platelet aggregation in rabbit platelets at 100 ug/mL treated […] before […] challenge relative to control. The test is classed as functional, Oryctolagus cuniculus. Set-up: scale not given: the % may be the effect or the level left. The method in brief: as §1
The compound `COc1cc2c(cc1OC)-c1c(OC)c(OC)c(O)c3c1[C@@H](C2)N(C)CC3` [THALBAICALIDINE] came in with an Activity of 0%.
Compound `COc1cc2c3c(cc4ccccc4c3c1O)N(C)CC2` [DEHYDROLIRINIDINE] gave an Activity of 0%.
Still for that read-out and setting: under `COc1cc2c(cc1OC)-c1c(OC)c(OC)c(OC)c3ccnc(c13)C2=O` [OXOPURPUREINE] stands 53.5%.
Still for that read-out and setting: under `COc1cc2c(cc1OC)-c1c(OC)c(O)cc3c1[C@H](C2)N(C)CC3` [PREDICENTRINE] stands 0%; under `CNCCc1c(OC)c(OC)c(OC)c2c1ccc1cc(OC)c(OC)cc12` [THALICPUREINE], 0%.
Same read-out and setting: under `COc1cc2c(O)c3c4c(cc(OC)c(OC)c4c2cc1OC)CCN3C` stands 12.7%.

A further test has as its system Platelet. As to the kind of experiment: Inhibition of arachidonic acid-induced platelet aggregation in rabbit platelets at 100 ug/mL treated […] before […] challenge relative to control. Set-up: scale not given: the % may be the effect or the level left. The test is classed as functional, Oryctolagus cuniculus. The method in brief:
as §1
In the case of `COc1cc2c(cc1OC)-c1c(OC)c(OC)c(O)c3c1[C@@H](C2)N(C)CC3` [THALBAICALIDINE], the Activity is recorded as 4.2%.
For `COc1cc2c3c(cc4ccccc4c3c1O)N(C)CC2` [DEHYDROLIRINIDINE], the Activity amounted to 0%.
On to `COc1cc2c(cc1OC)-c1c(OC)c(OC)c(OC)c3ccnc(c13)C2=O` [OXOPURPUREINE], for which the Activity stood at 43.7%.
Consider `COc1cc2c(cc1OC)-c1c(OC)c(O)cc3c1[C@H](C2)N(C)CC3` [PREDICENTRINE], for which the Activity worked out at 0%.
The same measure, in the same setting: then `CNCCc1c(OC)c(OC)c(OC)c2c1ccc1cc(OC)c(OC)cc12` [THALICPUREINE], with 0%.
The same measure, in the same setting: then `COc1cc2c(O)c3c4c(cc(OC)c(OC)c4c2cc1OC)CCN3C`, with 21.8%.

Another test relates to Platelet. As to the kind of experiment: Inhibition of platelet activating factor-induced platelet aggregation in rabbit platelets at 100 ug/mL treated […] before […] challenge relative to control. The test is classed as functional, Oryctolagus cuniculus. Set-up: scale not given: the % may be the effect or the level left. The method in brief: as §1
As to `COc1cc2c(cc1OC)-c1c(OC)c(OC)c(O)c3c1[C@@H](C2)N(C)CC3` [THALBAICALIDINE], the Activity came out at 73.6%.
Same read-out and setting: under `COc1cc2c3c(cc4ccccc4c3c1O)N(C)CC2` [DEHYDROLIRINIDINE] stands 51.7%; under `COc1cc2c(cc1OC)-c1c(OC)c(OC)c(OC)c3ccnc(c13)C2=O` [OXOPURPUREINE], 87.2%; under `COc1cc2c(cc1OC)-c1c(OC)c(O)cc3c1[C@H](C2)N(C)CC3` [PREDICENTRINE], 74%.
On the same count and under the same terms, under `CNCCc1c(OC)c(OC)c(OC)c2c1ccc1cc(OC)c(OC)cc12` [THALICPUREINE] stands 0%.
Compound `COc1cc2c(O)c3c4c(cc(OC)c(OC)c4c2cc1OC)CCN3C` showed an Activity of 0%.
